Published values collected from several papers.
Target: Serine/threonine-protein kinase 26 (STK26, Homo sapiens, UniProt Q9P289)

SMILES	test	setting	remaining binding
O=C(Nc1c[nH]nc1C(=O)NC1CCNCC1)c1cc(F)cc(F)c1	binding, competition with immobilised ligand	1 µM	68%
COc1ncc2cc3ccccc3nc2c1C#N	cell-free assay, competition with immobilised ligand	5 µM	100%
COc1cnc(Nc2cccc(S(N)(=O)=O)c2)nc1N1CCN(c2ccccc2)CC1	binding, competition with immobilised ligand	1 µM	78%
NS(=O)(=O)c1cc(NC(=O)C2(c3ccccc3Cl)CC2)ccc1Oc1cccc(Cl)c1	cell-free assay, competition with immobilised ligand	1 µM	100%
O=C(c1ccc(Nc2ncc(Cl)c(-c3cc4ccccc4s3)n2)cc1)N1CCC(N2CCCC2)CC1	binding, competition with immobilised ligand	1 µM	66%
CNC(=O)[C@@H]1CC[C@@H](n2c(-c3ccc4cnccc4c3)nc3ccc(C(=O)NCc4cccc(C(N)=O)c4)cc32)C1	binding, competition with immobilised ligand	1 µM	100%
C[C@@H](c1ccc(-n2cnc3c(N)ncnc32)cc1)N1CCc2nn(C)c(Cc3ccccc3)c2C1=O	binding, competition with immobilised ligand	0.1 µM	88%
O=C(Nc1cccnn1)N1CCC(=Cc2cccc(Oc3ccc(C(F)(F)F)cn3)c2)CC1	cell-free assay, competition with immobilised ligand	1 µM	100%
O=C(NCCCN1CCOCC1)c1ccc(Nc2nccc(-c3cc4ccccc4s3)n2)cc1	binding, competition with immobilised ligand	1 µM	87%
c1cncc(-c2cccc(Nc3nccc(NC4CCCCC4)n3)c2)c1	binding, competition with immobilised ligand	10 µM	83%
CCC(=O)N[C@@H]1CC[C@H](C(=O)N(C)c2ccc(-c3nc4ccccc4o3)cc2)C1	cell-free assay, competition with immobilised ligand	1 µM	77%
O=C(NCCCN1CCOCC1)c1ccc(Nc2ncc(Cl)c(-c3ccc(Cl)s3)n2)cc1	binding, competition with immobilised ligand	1 µM	16%
CN([C@@H]1CCc2c(CC(=O)O)c3cc(S(C)(=O)=O)ccc3n2C1)S(=O)(=O)c1ccc(F)cc1	cell-free assay, competition with immobilised ligand	1 µM	77%
CN1CCN(c2ccc(Nc3nccc(-c4cccc([N+](=O)[O-])c4)n3)cc2C(F)(F)F)CC1	binding	10 µM	33%
